One may read the MIC as the lowest concentration that inhibits growth of the organism. For orientation: IC50 means the point on the concentration scale where inhibition reaches its midpoint. Broadly, the MIC50 is the lowest concentration that inhibits either 50% of growth or 50% of the strains tested, depending on the study. As a reminder, the MIC90 is the lowest concentration that inhibits either 90% of growth or 90% of the strains tested, depending on the study.

Converted amounts (≈) assume the structure as drawn. Where only a bound is given, the exact number is not on record here.

These results are taken from ChEMBL document CHEMBL6109036, “Azo derivatives of monoterpenes as anti-Helicobacter pylori agents: from synthesis to structure-based target investigation” (RSC Med Chem, 2025).

Data set [1] has as its system Helicobacter pylori. As to the kind of experiment: Anti-bacterial activity against Helicobacter pylori Clinical isolate 23 measured after 72 hrs incubation by modified broth dilution method. In kind it is functional.
The nature of data set [2]: Cytotoxicity against human HIEC-6 cells assessed as cell viability measured after 72 hrs by MTT assay.
Data set [3] deals with Helicobacter pylori. Description: Anti-bacterial activity against Helicobacter pylori measured after 72 hrs incubation by modified broth dilution method. In kind it is functional. On the technique in general: Dilution methods test growth across graded concentrations, often in twofold steps.
In data set [4] the test system is Helicobacter pylori. Description: Bactericidal activity against Helicobacter pylori Clinical isolate 23 measured after 72 hrs of incubation under microaerophilic conditions by modified broth dilution method. In kind it is functional. The conditions noted are these: read-out: MBC99.9. In a few lines:
(§1)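 H. pylori (NCTC 11637, F1, 23, F4). Wells with no visible growth in the MIC assay spotted (10 μL) onto Skirrow agar. Plates incubated 72 h at 37 °C, microaerophilic, 100% humidity. MBC = concentration killing 99.9% of the initial inoculum. Triplicate, on at least three different days.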

For data set [5], the system named is Helicobacter pylori. Description: Anti-bacterial activity against Helicobacter pylori Clinical isolate F4 measured after 72 hrs incubation by modified broth dilution method. In kind it is functional.
The subject of data set [6] is Escherichia coli. As to the kind of experiment: Bactericidal against lactose fermenting Escherichia coli ATCC 25922 measured after 24 hrs of incubation by broth microdilution method. Conditions: ATCC 25922, 24 h, read-out: MBC99.9.
In data set [7] the test system is Helicobacter pylori. Description: Bactericidal against Helicobacter pylori Clinical isolate F4 measured after 72 hrs of incubation under microaerophilic conditions by modified broth dilution method. In kind it is functional. The conditions noted are these: read-out: MBC99.9. Summed up:
as §1

In data set [8] the test system is Helicobacter pylori. As to the kind of experiment: Anti-bacterial activity against Helicobacter pylori NCTC 11637 measured after 72 hrs incubation by modified broth dilution method. In kind it is functional.
The nature of data set [9]: Cytotoxicity against human HIEC-6 cells assessed as cell viability measured after 48 hrs by MTT assay. For orientation: Tetrazolium dyes change colour on reduction, which living cells bring about.
In data set [10] the test system is Helicobacter pylori. Description: Bactericidal activity against Helicobacter pylori NCTC 11637 measured after 72 hrs of incubation under microaerophilic conditions by modified broth dilution method. In kind it is functional. The conditions noted are these: read-out: MBC99.9. In a few lines:
as §1

Data set [11] relates to Escherichia coli. As to the kind of experiment: Anti-bacterial activity against lactose fermenting Escherichia coli ATCC 25922 measured after 24 hrs incubation by modified broth dilution method. The conditions noted are these: ATCC 25922, 24 h.
For data set [12], the system named is Helicobacter pylori. Description: Anti-bacterial activity against Helicobacter pylori Clinical isolate F1 measured after 72 hrs incubation by modified broth dilution method. In kind it is functional.
Data set [13] has as its system Pseudomonas aeruginosa. As to the kind of experiment: Bactericidal against non-lactose fermenting Pseudomonas aeruginosa ATCC 27853 measured after 24 hrs of incubation by broth microdilution method. The conditions noted are these: ATCC 27853, 24 h, read-out: MBC99.9.
Data set [14] deals with Staphylococcus aureus. Description: Bactericidal against Gram-positive Staphylococcus aureus ATCC 29213 measured after 24 hrs of incubation by broth microdilution method. The conditions noted are these: ATCC 29213, 24 h, read-out: MBC99.9.
The test system of data set [15] is Helicobacter pylori. Description: Bactericidal activity against Helicobacter pylori Clinical isolate F1 measured after 72 hrs of incubation under microaerophilic conditions by modified broth dilution method. Conditions: read-out: MBC99.9. In kind it is functional. In a few lines: as §1
Data set [16] has as its system Staphylococcus aureus. As to the kind of experiment: Anti-bacterial activity against Gram-positive Staphylococcus aureus ATCC 29213 measured after 24 hrs incubation by modified broth dilution method. Conditions: ATCC 29213, 24 h.
The subject of data set [17] is Helicobacter pylori. As to the kind of experiment: Bactericidal against Helicobacter pylori measured after 72 hrs of incubation under microaerophilic conditions by modified broth dilution method. In kind it is functional. Summed up: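 Wells with no visible growth in the MIC assay spotted (10 μL) onto Skirrow agar. Plates incubated 72 h at 37 °C, microaerophilic, 100% humidity. Triplicate, on at least three different days.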

The nature of data set [18]: Cytotoxicity against human HIEC-6 cells assessed as cell viability measured after 24 hrs by MTT assay.
In data set [19] the test system is Pseudomonas aeruginosa. Description: Anti-bacterial activity against non-lactose fermenting Pseudomonas aeruginosa ATCC 27853 measured after 24 hrs incubation by modified broth dilution method. The conditions noted are these: ATCC 27853, 24 h.
A short description of data set [20]: Cytotoxicity against SV40-immortalized non-tumorigenic human GES1 cells assessed as cell viability measured after 72 hrs by Alamar blue assay. In kind it is toxicity, cell-based. Summed up:
(§2)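 GES-1 cells grown in RPMI with 10% FCS, glutamine, pen/strep and 10 mM HEPES at 37 °C, 5% CO2. Exposed to increasing concentrations for 24, 48 or 72 h. Alamar blue then added for 4 h at 37 °C and read at 540 and 630 nm. Percent reduction relative to untreated cells (100%).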
A general note: The colour change of resazurin is a common sign of viable cells or microbes.

Data set [21] can be described thus: Cytotoxicity against SV40-immortalized non-tumorigenic human GES1 cells assessed as cell viability measured after 24 hrs by Alamar blue assay. In kind it is toxicity, cell-based. Summed up:
as §2

Data set [22] is described as follows: Cytotoxicity against SV40-immortalized non-tumorigenic human GES1 cells assessed as cell viability measured after 48 hrs by Alamar blue assay. In kind it is toxicity, cell-based. In a few lines: as §2

Take `Cc1cc(O)c(C(C)C)cc1/N=N/c1ccc([N+](=O)[O-])cc1`: the MIC is 2 mg/L (≈ 6.68 µM) against Helicobacter pylori [1]; 4 mg/L (≈ 13.4 µM) with Helicobacter pylori [5]; 2 mg/L (≈ 6.68 µM) against Helicobacter pylori [8]; greater than 128 mg/L in the data set with Escherichia coli [11]; 2 mg/L (≈ 6.68 µM) against Helicobacter pylori [12]; 2 mg/L (≈ 6.68 µM) against Staphylococcus aureus [16]. Moreover, the MIC against Pseudomonas aeruginosa [19] was greater than 128 mg/L. Besides, the IC50 at 72 h in data set [2] came to 7.61 mg/L (≈ 25.4 µM); in [20], 8.44 mg/L (≈ 28.2 µM). For the same compound, in the data set with Helicobacter pylori [3], the MIC50 was found to be 2 mg/L (≈ 6.68 µM). The MIC90 against Helicobacter pylori [3] was 4 mg/L (≈ 13.4 µM). The MBC in the data set on Helicobacter pylori [4] is 2 mg/L (≈ 6.68 µM); in the data set on Escherichia coli [6], greater than 128 mg/L; with Helicobacter pylori [7], 4 mg/L (≈ 13.4 µM); in the data set on Helicobacter pylori [10] it was 2 mg/L (≈ 6.68 µM); in the data set with Pseudomonas aeruginosa [13] it was greater than 128 mg/L; in the data set with Staphylococcus aureus [14] it was 32 mg/L (≈ 107 µM). In the data set with Helicobacter pylori [15], the MBC worked out at 2 mg/L (≈ 6.68 µM). For the same compound, the IC50 at 48 h in [9] was 7.61 mg/L (≈ 25.4 µM). Besides, the MBC90 against Helicobacter pylori [17] is 4 mg/L (≈ 13.4 µM). Further, the values for the IC50 at 24 h in [18] and in [21] were 13.6 mg/L (≈ 45.4 µM) and 12.1 mg/L (≈ 40.4 µM), respectively.
With `Cc1ccc(C(C)C)c(/N=N/c2ccc([N+](=O)[O-])cc2)c1O`, the MIC in the data set with Helicobacter pylori [1] is 2 mg/L (≈ 6.68 µM); against Helicobacter pylori [5], 4 mg/L (≈ 13.4 µM); against Helicobacter pylori [8], 2 mg/L (≈ 6.68 µM); in the data set on Escherichia coli [11], greater than 128 mg/L; in the data set with Helicobacter pylori [12], 2 mg/L (≈ 6.68 µM); with Staphylococcus aureus [16], 2 mg/L (≈ 6.68 µM). The compound further had an MIC in the data set with Pseudomonas aeruginosa [19] greater than 128 mg/L. Besides, the IC50 at 72 h in [2] was found to be 13.3 mg/L (≈ 44.3 µM); in data set [20], 12 mg/L (≈ 40.2 µM). This compound had an MIC50 with Helicobacter pylori [3] of 2 mg/L (≈ 6.68 µM). Also, the MIC90 with Helicobacter pylori [3] stood at 4 mg/L (≈ 13.4 µM). For the same compound, the MBC with Helicobacter pylori [4] is 2 mg/L (≈ 6.68 µM); with Escherichia coli [6], greater than 128 mg/L; with Helicobacter pylori [7] it was 4 mg/L (≈ 13.4 µM); with Helicobacter pylori [10], 2 mg/L (≈ 6.68 µM); in the data set with Pseudomonas aeruginosa [13] it was greater than 128 mg/L; in the data set on Staphylococcus aureus [14], 32 mg/L (≈ 107 µM). Also, in the data set with Helicobacter pylori [15], the MBC came out at 4 mg/L (≈ 13.4 µM). Further, the IC50 at 48 h amounted to 12.1 mg/L (≈ 40.4 µM) in [22] and 13.4 mg/L (≈ 44.7 µM) in data set [9]. Also, the MBC90 against Helicobacter pylori [17] was found to be 4 mg/L (≈ 13.4 µM). Also, the IC50 at 24 h in data set [18] was 15.1 mg/L (≈ 50.3 µM); in data set [21], 15 mg/L (≈ 50.1 µM).
